Measurements published in ChEMBL document CHEMBL4130494, “Crassiflorone derivatives that inhibit Trypanosoma brucei glyceraldehyde-3-phosphate dehydrogenase (TbGAPDH) and Trypanosoma cruzi trypanothione reductase (TcTR) and display trypanocidal activity” (Eur J Med Chem, 2017).
In brackets after ≈: the same amount, converted by molar mass. Activity calls are given as the source filed them. The calls are words filed in the database; no cut-off is given here.

Legend:
Trypanosoma brucei = test: Inhibition of Trypanosoma brucei glyceraldehyde-3-phosphate dehydrogenase at 10 uM using GAP as substrate in presence of NAD+ by spectrophotometric method relative to control
Method in brief: (§1)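 Recombinant TbGAPDH (200–300 μg protein) in 10 mM triethanolamine, 1.7 mM NaHCO3, 100 mM KCl, 5 mM MgSO4, 1 mM EDTA, pH 7.6, 25 °C, with 400 μM NAD+, 500 μM KH2PO4, 300 μM GAP; NAD+ reduction followed at 340 nm; inhibitors from DMSO stocks; triplicate; reported as percentage activity.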

CYP2C9 = CYP2C9 (Homo sapiens, UniProt P11712); test: Inhibition of human CYP2C9 at 10 uM by P450-Glo assay relative to control; type: ADME
Chain of CYP2C9 (P11712 whole entry): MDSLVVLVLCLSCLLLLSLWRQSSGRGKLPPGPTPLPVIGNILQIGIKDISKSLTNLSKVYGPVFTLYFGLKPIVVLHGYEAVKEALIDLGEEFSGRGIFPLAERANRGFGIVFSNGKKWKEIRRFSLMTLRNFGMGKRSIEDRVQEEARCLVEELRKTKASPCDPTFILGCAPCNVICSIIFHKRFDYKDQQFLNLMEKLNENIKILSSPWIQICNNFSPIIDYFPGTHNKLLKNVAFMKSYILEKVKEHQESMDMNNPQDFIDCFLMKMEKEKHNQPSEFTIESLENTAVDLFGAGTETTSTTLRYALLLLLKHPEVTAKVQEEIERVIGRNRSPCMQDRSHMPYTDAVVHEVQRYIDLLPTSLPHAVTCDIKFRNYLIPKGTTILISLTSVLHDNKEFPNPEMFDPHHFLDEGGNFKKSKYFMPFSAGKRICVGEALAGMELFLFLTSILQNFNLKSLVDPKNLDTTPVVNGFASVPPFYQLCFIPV
Method in brief: (§2)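 P450-Glo luminescent platform: CYP action on each substrate generates light; decreased light taken as inhibition.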

CYP2D6 = CYP2D6 (Homo sapiens, UniProt P10635); test: Inhibition of human CYP2D6 at 10 uM by P450-Glo assay relative to control; type: ADME; method in brief: as §2
Chain of CYP2D6 (P10635 whole entry): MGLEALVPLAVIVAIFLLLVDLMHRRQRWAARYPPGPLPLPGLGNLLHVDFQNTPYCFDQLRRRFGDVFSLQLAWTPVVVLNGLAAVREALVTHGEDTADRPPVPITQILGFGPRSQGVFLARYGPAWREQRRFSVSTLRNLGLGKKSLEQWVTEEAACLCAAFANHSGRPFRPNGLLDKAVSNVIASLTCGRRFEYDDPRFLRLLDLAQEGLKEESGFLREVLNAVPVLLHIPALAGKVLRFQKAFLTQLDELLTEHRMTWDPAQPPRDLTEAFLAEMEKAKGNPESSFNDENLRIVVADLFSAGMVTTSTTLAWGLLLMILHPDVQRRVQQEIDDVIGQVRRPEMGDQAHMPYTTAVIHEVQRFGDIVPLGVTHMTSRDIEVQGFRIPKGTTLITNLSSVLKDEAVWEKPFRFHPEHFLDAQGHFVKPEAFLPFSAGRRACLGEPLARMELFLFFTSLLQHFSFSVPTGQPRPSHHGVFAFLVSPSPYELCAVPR

786-0 = test: Cytotoxicity against human 786-O cells assessed as mitochondrial viability at 10 uM by CMXRos staining based high-content imaging analysis relative to control; type: cell-based; details: 786-0, 10 µM
Method in brief: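 786-O cells kept in RPMI-1640 with 2 mM glutamine, 10% FCS, streptomycin and penicillin G; mitochondria of live cells stained with MitoTracker Red CMXRos and imaged by high-content imaging.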

[1] = tested on: Trypanosoma brucei brucei; test: Growth inhibition of Trypanosoma brucei brucei Lister 427 bloodstream forms at 50 uM by SYBR Green based assay relative to control; type: functional; details: read-out: GI
[2] = target: T1, Pteridine reductase 1 (Leishmania major) (UniProt Q01782); test: Inhibition of Leishmania major pteridine reductase 1 assessed as reduction in conversion of dihydrobiopterin to tetrahydrobiopterin at 50 uM up to 50 mins in presence of NADPH by cytochrome c reduction coupled photometric assay relative to control
T1 sequence (whole entry): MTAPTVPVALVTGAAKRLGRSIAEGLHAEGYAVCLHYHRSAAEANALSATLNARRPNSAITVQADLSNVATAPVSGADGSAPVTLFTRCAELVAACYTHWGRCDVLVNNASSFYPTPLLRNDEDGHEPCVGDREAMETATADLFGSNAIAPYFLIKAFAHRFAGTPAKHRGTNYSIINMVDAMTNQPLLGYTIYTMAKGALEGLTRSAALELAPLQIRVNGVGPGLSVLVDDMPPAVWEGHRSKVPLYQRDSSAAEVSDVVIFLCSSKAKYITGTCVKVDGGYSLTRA

[3] = Solubility in pH 7.4 Hanks simulated body fluid after overnight incubation by nephelometry; type: physicochemical
[4] = target: T2, Pteridine reductase, putative (Trypanosoma brucei) (UniProt Q581W1); test: Inhibition of Trypanosoma brucei pteridine reductase 1 assessed as reduction in conversion of dihydrobiopterin to tetrahydrobiopterin at 50 uM up to 50 mins in presence of NADPH by cytochrome c reduction coupled photometric assay relative to control
T2 sequence (whole entry): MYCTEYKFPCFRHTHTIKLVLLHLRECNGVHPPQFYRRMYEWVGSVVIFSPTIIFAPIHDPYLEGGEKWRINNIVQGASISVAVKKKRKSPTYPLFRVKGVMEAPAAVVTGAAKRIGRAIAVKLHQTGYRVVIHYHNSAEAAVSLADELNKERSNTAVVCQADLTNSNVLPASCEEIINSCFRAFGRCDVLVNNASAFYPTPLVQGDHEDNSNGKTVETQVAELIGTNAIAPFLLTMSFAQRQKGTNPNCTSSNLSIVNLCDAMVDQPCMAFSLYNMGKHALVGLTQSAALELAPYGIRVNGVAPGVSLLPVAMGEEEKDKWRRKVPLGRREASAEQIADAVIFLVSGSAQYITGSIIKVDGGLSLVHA

hERG (KCNH2) = hERG (KCNH2) (Homo sapiens, UniProt Q12809); test: Inhibition of Tracer Red binding to human ERG expressed in membranes at 10 uM by fluorescence polarization assay relative to control; details: membranes expressing human ERG, probe Tracer Red
Chain of hERG (KCNH2) (Q12809 whole entry): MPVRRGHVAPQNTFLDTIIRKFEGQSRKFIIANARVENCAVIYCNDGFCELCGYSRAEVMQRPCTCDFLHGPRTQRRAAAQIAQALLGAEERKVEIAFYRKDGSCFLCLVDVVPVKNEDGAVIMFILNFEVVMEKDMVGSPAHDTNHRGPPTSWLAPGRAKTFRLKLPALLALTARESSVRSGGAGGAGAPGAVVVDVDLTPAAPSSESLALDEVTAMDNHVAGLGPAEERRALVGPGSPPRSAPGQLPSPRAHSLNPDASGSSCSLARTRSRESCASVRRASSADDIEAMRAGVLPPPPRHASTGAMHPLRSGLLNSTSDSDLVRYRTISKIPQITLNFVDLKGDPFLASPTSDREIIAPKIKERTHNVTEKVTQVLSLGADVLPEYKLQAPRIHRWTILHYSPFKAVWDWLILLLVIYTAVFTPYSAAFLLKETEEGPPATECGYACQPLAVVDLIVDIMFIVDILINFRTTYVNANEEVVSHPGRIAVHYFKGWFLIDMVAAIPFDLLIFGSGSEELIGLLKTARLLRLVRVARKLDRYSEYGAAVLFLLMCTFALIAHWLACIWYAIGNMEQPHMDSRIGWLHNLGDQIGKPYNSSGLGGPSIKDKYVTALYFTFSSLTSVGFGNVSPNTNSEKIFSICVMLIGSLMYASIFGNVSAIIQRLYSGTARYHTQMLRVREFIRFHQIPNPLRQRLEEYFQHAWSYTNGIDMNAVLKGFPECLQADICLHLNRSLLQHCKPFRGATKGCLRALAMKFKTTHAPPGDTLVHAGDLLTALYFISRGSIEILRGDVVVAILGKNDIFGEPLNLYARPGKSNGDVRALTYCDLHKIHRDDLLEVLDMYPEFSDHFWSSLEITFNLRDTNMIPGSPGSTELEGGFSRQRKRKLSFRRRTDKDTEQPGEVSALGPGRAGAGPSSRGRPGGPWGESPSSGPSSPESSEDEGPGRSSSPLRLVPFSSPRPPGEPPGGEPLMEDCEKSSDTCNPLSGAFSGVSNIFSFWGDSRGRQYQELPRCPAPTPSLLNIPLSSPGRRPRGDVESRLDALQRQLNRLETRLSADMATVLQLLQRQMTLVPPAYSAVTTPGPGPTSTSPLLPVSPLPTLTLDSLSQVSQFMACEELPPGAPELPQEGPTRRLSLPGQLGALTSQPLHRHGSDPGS
Method in brief: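 Fluorescence polarization displacement of a high-affinity red fluorescent tracer from hERG channel–containing membrane fraction.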

[5] = Cytotoxicity against human A549 cells assessed as cell growth at 10 uM by CellTiter-Glo assay relative to control; type: cell-based; details: read-out: Activity
Method in brief: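 A549 cells; cellular ATP measured by CellTiter-Glo luminescence as a proxy for cell number; paclitaxel 10 μM as positive control.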

[6] = target: Trypanothione reductase (Trypanosoma cruzi) (UniProt P28593); test: Inhibition of Trypanosoma cruzi trypanothione reductase assessed as reduction in NADPH consumption at 100 uM using 100 uM trypanothione disulfide as substrate by spectrophotometric method relative to control
Chain of Trypanothione reductase (Trypanosoma cruzi) (P28593 whole entry, looked up): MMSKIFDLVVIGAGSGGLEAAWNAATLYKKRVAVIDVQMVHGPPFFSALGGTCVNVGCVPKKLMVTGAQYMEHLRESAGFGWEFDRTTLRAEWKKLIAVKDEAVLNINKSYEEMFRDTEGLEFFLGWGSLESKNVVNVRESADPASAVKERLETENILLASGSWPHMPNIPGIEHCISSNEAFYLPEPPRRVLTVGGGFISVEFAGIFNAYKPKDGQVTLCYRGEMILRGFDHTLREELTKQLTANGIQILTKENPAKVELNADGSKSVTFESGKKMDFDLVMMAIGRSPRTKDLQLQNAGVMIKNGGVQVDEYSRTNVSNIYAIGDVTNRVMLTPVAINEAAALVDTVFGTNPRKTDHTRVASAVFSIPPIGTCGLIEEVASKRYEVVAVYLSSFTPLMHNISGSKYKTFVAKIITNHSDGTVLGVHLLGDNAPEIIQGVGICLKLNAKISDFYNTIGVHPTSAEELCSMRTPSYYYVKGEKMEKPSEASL
Method in brief: (§3)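 Recombinant TcTR (5–10 mU) at 25 °C in 40 mM HEPES, 1 mM EDTA, pH 7.5, 100 μM NADPH, 5% DMSO; started with trypanothione disulfide; NADPH consumption read at 340 nm; percentage inhibition calculated.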

CYP2C19 = CYP2C19 (Homo sapiens, UniProt P33261); test: Inhibition of human CYP2C19 at 10 uM by P450-Glo assay relative to control; type: ADME; method in brief: as §2
Chain of CYP2C19 (P33261 whole entry): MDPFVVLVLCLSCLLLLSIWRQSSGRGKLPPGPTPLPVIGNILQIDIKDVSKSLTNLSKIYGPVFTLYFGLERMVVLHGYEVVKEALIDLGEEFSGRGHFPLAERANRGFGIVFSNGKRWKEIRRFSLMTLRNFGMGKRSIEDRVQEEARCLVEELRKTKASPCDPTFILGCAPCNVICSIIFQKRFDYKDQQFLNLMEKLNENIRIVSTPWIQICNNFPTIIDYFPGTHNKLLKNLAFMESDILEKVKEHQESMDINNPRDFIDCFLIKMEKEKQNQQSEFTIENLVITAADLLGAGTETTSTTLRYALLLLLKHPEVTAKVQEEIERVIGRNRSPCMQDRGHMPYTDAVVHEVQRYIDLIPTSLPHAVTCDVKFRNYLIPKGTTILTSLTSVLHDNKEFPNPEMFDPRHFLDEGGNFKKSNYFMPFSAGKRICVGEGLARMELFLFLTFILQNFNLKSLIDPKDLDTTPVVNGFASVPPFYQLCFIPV

[7] = Inhibition of Trypanosoma brucei glyceraldehyde-3-phosphate dehydrogenase using GAP as substrate in presence of NAD+ by spectrophotometric method; method in brief: as §1
CYP1A2 = target: T3, CYP1A2 (Homo sapiens, UniProt P05177); test: Inhibition of human CYP1A2 at 10 uM by P450-Glo assay relative to control; type: ADME; method in brief: as §2
T3 sequence (P05177 whole entry): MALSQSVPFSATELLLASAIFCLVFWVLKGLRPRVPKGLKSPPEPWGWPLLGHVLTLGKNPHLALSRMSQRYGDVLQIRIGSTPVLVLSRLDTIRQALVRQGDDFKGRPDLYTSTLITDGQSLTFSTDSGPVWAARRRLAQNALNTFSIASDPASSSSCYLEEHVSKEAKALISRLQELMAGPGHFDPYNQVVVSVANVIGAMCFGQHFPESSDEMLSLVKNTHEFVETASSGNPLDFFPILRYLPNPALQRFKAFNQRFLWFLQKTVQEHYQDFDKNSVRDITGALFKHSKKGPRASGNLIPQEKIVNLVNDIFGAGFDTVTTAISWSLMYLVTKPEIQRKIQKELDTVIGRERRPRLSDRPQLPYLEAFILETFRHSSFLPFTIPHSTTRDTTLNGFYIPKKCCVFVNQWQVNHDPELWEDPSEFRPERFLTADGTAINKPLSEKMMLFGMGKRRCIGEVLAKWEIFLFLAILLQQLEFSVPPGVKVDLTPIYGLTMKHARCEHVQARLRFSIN

CYP3A4 = CYP3A4 (Homo sapiens, UniProt P08684); test: Inhibition of human CYP3A4 at 10 uM by P450-Glo assay relative to control; type: ADME; method in brief: as §2
Chain of CYP3A4 (P08684 whole entry): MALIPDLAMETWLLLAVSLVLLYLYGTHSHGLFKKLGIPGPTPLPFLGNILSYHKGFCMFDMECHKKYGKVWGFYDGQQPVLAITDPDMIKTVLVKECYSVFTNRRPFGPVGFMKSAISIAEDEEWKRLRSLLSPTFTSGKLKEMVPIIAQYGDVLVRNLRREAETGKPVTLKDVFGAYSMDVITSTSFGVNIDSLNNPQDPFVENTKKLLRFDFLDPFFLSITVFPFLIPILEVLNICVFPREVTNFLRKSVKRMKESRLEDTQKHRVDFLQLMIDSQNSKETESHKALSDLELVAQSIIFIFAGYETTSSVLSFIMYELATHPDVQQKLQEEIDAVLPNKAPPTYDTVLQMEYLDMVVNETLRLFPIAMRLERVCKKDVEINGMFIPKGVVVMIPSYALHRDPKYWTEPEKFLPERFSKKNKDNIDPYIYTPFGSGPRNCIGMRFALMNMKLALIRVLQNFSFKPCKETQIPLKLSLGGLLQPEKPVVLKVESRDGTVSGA

[8] = Solubility in PBS after overnight incubation by nephelometry; type: physicochemical
[9] = target: Trypanothione reductase (Trypanosoma cruzi) (UniProt P28593); test: Inhibition of Trypanosoma cruzi trypanothione reductase assessed as reduction in NADPH consumption at 100 uM using 40 uM trypanothione disulfide as substrate by spectrophotometric method relative to control; method in brief: as §3
[10] = Inhibition of Trypanosoma brucei glyceraldehyde-3-phosphate dehydrogenase
Trypanothione reductase [11] = target: T4, Trypanothione reductase (Trypanosoma cruzi, UniProt P28593); test: Inhibition of Trypanosoma cruzi trypanothione reductase
T4 sequence (P28593 whole entry): as the sequence (P28593 whole entry, looked up) above

[12] = target: Trypanothione reductase (Trypanosoma cruzi) (UniProt P28593); test: Inhibition of Trypanosoma cruzi trypanothione reductase assessed as reduction in NADPH consumption at 20 uM using 40 uM trypanothione disulfide as substrate by spectrophotometric method relative to control; method in brief: as §3
Trypanothione reductase [13] = target: T4, Trypanothione reductase; test: Non-competitive inhibition of Trypanosoma cruzi trypanothione reductase assessed as reduction in NADPH consumption using varying levels of trypanothione disulfide as substrate by Lineweaver-Burk plot analysis
Method in brief: (§4)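 Same TcTR assay with two fixed inhibitor concentrations and TS2 at 20, 40, 60, 100, 200 μM; inhibition type from Lineweaver–Burk plots; Ki by nonlinear least-squares fit of direct plot; inhibitor assays at least duplicate.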

[14] = target: T1, Pteridine reductase 1 (Leishmania major); test: Inhibition of Leishmania major pteridine reductase 1 assessed as reduction in conversion of dihydrobiopterin to tetrahydrobiopterin at 10 uM up to 50 mins in presence of NADPH by cytochrome c reduction coupled photometric assay relative to control
[15] = target: Trypanothione reductase (Trypanosoma cruzi) (UniProt P28593); test: Inhibition of Trypanosoma cruzi trypanothione reductase assessed as reduction in NADPH consumption at 20 uM using 100 uM trypanothione disulfide as substrate by spectrophotometric method relative to control; method in brief: as §3
[16] = target: T2, Pteridine reductase, putative (Trypanosoma brucei); test: Inhibition of Trypanosoma brucei pteridine reductase 1 assessed as reduction in conversion of dihydrobiopterin to tetrahydrobiopterin at 10 uM up to 50 mins in presence of NADPH by cytochrome c reduction coupled photometric assay relative to control
[17] = tested on: Trypanosoma brucei brucei; test: Growth inhibition of Trypanosoma brucei brucei Lister 427 bloodstream forms at 10 uM by SYBR Green based assay relative to control; type: functional; details: read-out: GI
[18] = target: T2, Pteridine reductase, putative (Trypanosoma brucei); test: Inhibition of Trypanosoma brucei pteridine reductase 1 assessed as reduction in conversion of dihydrobiopterin to tetrahydrobiopterin at 20 uM up to 50 mins in presence of NADPH by cytochrome c reduction coupled photometric assay relative to control
Trypanothione reductase [19] = target: T4, Trypanothione reductase; test: Mixed-type inhibition of Trypanosoma cruzi trypanothione reductase assessed as reduction in NADPH consumption using varying levels of trypanothione disulfide as substrate by Lineweaver-Burk plot analysis; method in brief: as §4
[20] = target: Trypanothione reductase (Trypanosoma cruzi) (UniProt P28593); test: Inhibition of Trypanosoma cruzi trypanothione reductase assessed as reduction in NADPH consumption at 10 uM using 40 uM trypanothione disulfide as substrate by spectrophotometric method; method in brief: as §3
Trypanosoma cruzi = test: Growth inhibition of Trypanosoma cruzi Y trypamastigotes infected in human U2OS cells at 10 uM after 72 hrs by Draq 5 staining based high-content automated imaging analysis relative to control; type: functional; details: read-out: GI
Method in brief: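 U2OS cells (3,000/well) co-seeded with Y strain trypomastigotes at 5:1 right after compound addition; 72 h at 37 °C, 5% CO2. Fixed, stained, imaged and normalized as for the Leishmania assay; host toxicity from cell ratio against negative-control wells.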

Leishmania infantum = test: Growth inhibition of Leishmania infantum MHOM/BR/72/BH046 amastigotes infected in human THP1 cells at 10 uM after 48 hrs by Draq 5 staining based high-content automated imaging analysis relative to control; type: functional; details: MHOM/BR/72/BH046, THP-1, 48 h, read-out: GI
Method in brief: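 THP-1 cells differentiated 48 h with 50 ng/mL PMA, infected 24 h with 6-day-old promastigotes (50 per cell), then treated 48 h; 0.5% DMSO negative, 10 µM amphotericin B positive. Paraformaldehyde-fixed, Draq5-stained, imaged; infection ratio normalized to DMSO-treated infected and non-infected controls.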

[21] = target: T1, Pteridine reductase 1 (Leishmania major); test: Inhibition of Leishmania major pteridine reductase 1 assessed as reduction in conversion of dihydrobiopterin to tetrahydrobiopterin at 20 uM up to 50 mins in presence of NADPH by cytochrome c reduction coupled photometric assay relative to control
[22] = target: Trypanothione reductase (Trypanosoma cruzi) (UniProt P28593); test: Inhibition of Trypanosoma cruzi trypanothione reductase assessed as reduction in NADPH consumption at 10 uM using 100 uM trypanothione disulfide as substrate by spectrophotometric method; method in brief: as §3

| inhibition (Trypanosoma brucei) | inhibition at 10 µM (CYP2C9) | inhibition at 10 µM (CYP2D6) | solubility kinetic [3] | inhibition at 10 µM (CYP2C19) | inhibition at 10 µM (CYP1A2) | inhibition at 10 µM (CYP3A4) | solubility kinetic [8] | Structure (SMILES) | Activity (786-0) | inhibition at 10 µM (hERG (KCNH2)) | viability at 10 µM [5] | also measured |
| --- | --- | --- | --- | --- | --- | --- | --- | --- | --- | --- | --- | --- |
| 75% | 85.9% | 71.5% | 35 µM (≈ 12.2 µg/mL) | 63.6% | 37.8% | 46.8% | 14 µM (≈ 4.86 µg/mL) | Nc1ccc2oc(=O)c3c4c(oc3c2c1)C(=O)c1c(O)cccc1C4=O | 97.94% | -7.99% | 157% | inhibition of growth at 50 µM [1]: 77%; inhibition [2]: 6.19%; inhibition [4]: 5.82%; inhibition [6]: inactive; IC50 [7]: 2.1 µM; inhibition [9]: inactive |
|  |  |  |  |  |  |  |  | CN(C)CCOc1cc2ccc(OC3=CC(=O)c4cc5ccccc5cc4C3=O)cc2oc1=O |  |  |  | IC50 [10]: 5.4 µM; Ki (Trypanothione reductase [11]): 2.3 µM |
|  | 89.3% | 108% | 35 µM (≈ 12.1 µg/mL) | 55.5% | 99.2% | 38.5% | 70 µM (≈ 24.2 µg/mL) | COc1cccc2c1C(=O)c1oc3c(c1C2=O)c(=O)oc1ccccc13 | 89.95% | 42.7% | 166% | inhibition [12]: 42.6%; Ki (Trypanothione reductase [13]): 22.4 µM; inhibition [14]: -3.51%; inhibition [15]: 41.1%; inhibition [16]: -5.69% |
| 64% | 61.5% | 102% | 70 µM (≈ 23.3 µg/mL) | 107% | 57.3% | 40.8% | 14 µM (≈ 4.65 µg/mL) | O=C1c2oc3c(c2C(=O)c2cccc(O)c21)c(=O)oc1ccccc13 | 82.16% | 67.1% | 138% | inhibition of growth at 10 µM [17]: < 20%; inhibition [18]: 0.94%; Ki (Trypanothione reductase [19]): 5.6 µM; inhibition [20]: 65%; inhibition of growth at 10 µM (Trypanosoma cruzi): < 20%; inhibition of growth at 10 µM (Leishmania infantum): < 20%; inhibition [21]: 28.1%; inhibition [22]: 37.8% |
